Format in all cases: functional, cell-based
Experiment [1] has as its system SK-MEL-1. Kind of experiment: Antiproliferative activity against human SK-MEL-1 cells by MTT assay. Summed up: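 SK-MEL-1 in RPMI 1640 + 10% heat-inactivated FBS, 37 °C, 5% CO2; resuspended in fresh medium 24 h before treatment. 1 × 10^4 exponentially growing cells exposed 72 h at 37 °C to graded concentrations (10 mM ethanol/dodecane 49:1 stocks; final solvent ≤0.5%, vehicle controls). MTT; OD 570 nm vs control; IC50 by curve fitting; two independent experiments, triplicate determinations.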

The subject of experiment [2] is SK-MEL-1. Kind of experiment: Apoptotic activity in human SK-MEL-1 cells measured as induction of DNA fragmentation. The method, boiled down: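 SK-MEL-1 cells incubated 6 h or 12 h with 10-30 µM ceramides or untreated. 4 × 10^5 cells lysed in 50 mM Tris-HCl pH 8.0, 10 mM EDTA, 0.5% SDS, RNase A (37 °C, 1 h), then proteinase K (50 °C, 2 h). Phenol-chloroform-isoamyl alcohol extraction; 2% agarose gel in TAE at 40 V, 4 h; ethidium bromide staining, UV visualisation of ladders.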

The test system of experiment [3] is SK-MEL-1. The experiment is described as follows: Apoptotic activity in human SK-MEL-1 cells measured as induction of poly ADP-ribose polymerase cleavage by Western blot analysis. The method, boiled down:
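SK-MEL-1 cells exposed 12 h to 10 µM or 30 µM ceramides; untreated controls. Cells pelleted, washed in ice-cold PBS, lysed; SDS-PAGE and immunoblot with anti-PARP antibody that also detects the 85 kDa cleavage fragment.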
A general note: In western blotting, separated proteins are transferred to a membrane and probed.

Experiment [4] relates to SK-MEL-1. Kind of experiment: Apoptotic activity in human SK-MEL-1 cells measured as procaspase 8 cleavage by Western blot analysis. Summed up: (§1)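 Western blot for procaspase-8 and -9 in SK-MEL-1 cells cultured with 10 µM or 30 µM ceramides and harvested at 12 h.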
Experiment [5] concerns SK-MEL-1. The experiment is described as follows: Apoptotic activity in human SK-MEL-1 cells measured as procaspase 9 cleavage by Western blot analysis. The method, boiled down:
as §1

Active and inactive are the calls of the source. No cut-off for these calls is given here.

Broadly, the IC50 is the concentration that gives 50% inhibition. A lower IC50 goes with greater potency in that assay.

Turning to `CCCCCCCCCCCCCCCCCC[C@@H](OC(C)=O)[C@@H](OC(C)=O)[C@H](COC(C)=O)NC(=O)[C@H](OC(C)=O)[C@@H](CCCCCCCCCCCCCCCCC)OC(C)=O`, the half-maximal inhibitory concentration (IC50) in the experiment with SK-MEL-1 [1] worked out at 5.6 µM. Also, in the experiment on SK-MEL-1 [2], the Activity result is “Dose-dependent effect”. The outcome in the experiment with SK-MEL-1 [3], in the experiment on SK-MEL-1 [4] and in the experiment on SK-MEL-1 [5] was Active.

For `CCCCCCCCCCCCCCCCCC[C@@H](OC(C)=O)[C@@H](OC(C)=O)[C@H](COC(C)=O)NC(=O)[C@H](OC(C)=O)[C@H](CCCCCCCCCCCCCCCCC)OC(C)=O`, the IC50 with SK-MEL-1 [1] came to 7.1 µM. For the same molecule, in the experiment with SK-MEL-1 [2], the Activity result was “Dose-dependent effect”. Also, the outcome with SK-MEL-1 [3], with SK-MEL-1 [4] and in the experiment on SK-MEL-1 [5] was Active.

As for `CCCCCCCCCCCCCCCCCC[C@@H](OC(C)=O)[C@@H](OC(C)=O)[C@H](COC(C)=O)NC(=O)[C@@H](OC(C)=O)[C@H](CCCCCCCCCCCCCCCCC)OC(C)=O`, in the experiment on SK-MEL-1 [1], the midpoint of inhibition, the IC50, lay at 10.2 µM. Besides, the Activity result in the experiment with SK-MEL-1 [2] was “Dose-dependent effect”. Besides, the outcome in the experiment with SK-MEL-1 [3], in the experiment on SK-MEL-1 [4] and with SK-MEL-1 [5] was Active.

In the experiment with SK-MEL-1 [1], `CCCCCCCCCCCCCCCCCC[C@@H](OC(C)=O)[C@@H](OC(C)=O)[C@H](COC(C)=O)NC(=O)[C@@H](OC(C)=O)[C@@H](CCCCCCCCCCCCCCCCC)OC(C)=O` registered a concentration for half-maximal inhibition (IC50) of 3.9 µM. In addition, in the experiment with SK-MEL-1 [2], the Activity entry was “Dose-dependent effect”. For the same molecule, the result in the experiment with SK-MEL-1 [3], in the experiment on SK-MEL-1 [4] and in the experiment with SK-MEL-1 [5] was Active.

`CCCCCCCCCCCCCCCCCC[C@@H](OC(C)=O)C(=O)N[C@@H](COC(C)=O)[C@H](OC(C)=O)[C@@H](CCCCCCCCCCCCCCCCCC)OC(C)=O` yielded an IC50 in the experiment with SK-MEL-1 [1] of 7.7 µM. Further, the Activity result with SK-MEL-1 [2] was “Dose-dependent effect”. Further, the outcome in the experiment on SK-MEL-1 [3], in the experiment with SK-MEL-1 [4] and with SK-MEL-1 [5] was Active.

Source of the values: ChEMBL document CHEMBL1149369, “Isolation, structure elucidation, total synthesis, and evaluation of new natural and synthetic ceramides on human SK-MEL-1 melanoma cells” (J Med Chem, 2006).
